FXN GAA850 act – increases GAA850 frataxin promoter reporter activity. HEK293 lucGAA850 FXN promoter luciferase reporter, 24 h; percent of 10 µM SAHA response. actives 0.56% (n = 360,000). activation, % at 6 µM;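 active means activation above the average of all compounds screened plus 3 SD, cutoff fixed separately per campaign, cut at about 7.5% in these data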;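 further: 0% = DMSO wells and 100% = 10 µM SAHA wells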
NR2E3 ag-1 – activates human photoreceptor nuclear receptor NR2E3; Q9Y5X4; GST-NR2E3/biotin-RetCOR TR-FRET, 1536-well; inhibition of corepressor binding, % at 4.78 µM; actives 0.12% (n = 320,000); AID 2300;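 active means percent inhibition above the cutoff of mean plus 3 SD of all tested compounds, set per screening campaign, cut at about 20% in these data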;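 further: 0% = DMSO wells and 100% = biotin wells as full block of FRET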
Target sequence (Q9Y5X4 whole entry, looked up): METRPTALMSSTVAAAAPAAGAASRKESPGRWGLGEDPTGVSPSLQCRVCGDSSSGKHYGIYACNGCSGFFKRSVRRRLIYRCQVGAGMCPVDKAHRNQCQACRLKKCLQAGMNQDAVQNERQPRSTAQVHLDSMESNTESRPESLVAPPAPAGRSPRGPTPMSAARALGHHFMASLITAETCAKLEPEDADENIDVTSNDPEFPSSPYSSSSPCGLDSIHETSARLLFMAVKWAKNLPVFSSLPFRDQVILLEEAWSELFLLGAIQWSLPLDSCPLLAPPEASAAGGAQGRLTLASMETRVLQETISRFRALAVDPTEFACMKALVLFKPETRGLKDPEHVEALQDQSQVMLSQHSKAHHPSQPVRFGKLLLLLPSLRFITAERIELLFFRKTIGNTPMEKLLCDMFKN
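Test system – NR2E3–RetCOR corepressor complex · Quantity – NR2E3 fusion 1.35 nM · Buffer or medium – Tris pH 7.5 · Incubation – Compound–protein incubation for 5 h at 4 °C · Technique – TR-FRET, Eu(K)-anti-GST donor, streptavidin-D2 acceptor, ex 340, em 617/671 nm · Evaluation – percent inhibition of 671/617 nm emission ratio versus biotin and DMSO controls · Plate – 1536-well format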
NR2E3 ag-2 – human photoreceptor-specific nuclear receptor agonism; CHO-S Gal4-NCOR/VP16-NR2E3 two-hybrid, luciferase; inhibition of corepressor binding, % at 3.98 µM; actives 0.35% (n = 360,000);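 active means inhibition above the mean of all tested compounds plus 3 SD, cut at about 70% in these data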;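 further: 0% = DMSO with NR2E3 transfected cells and 100% = cells lacking NR2E3 construct; higher means lower luciferase signal from less NR2E3 corepressor binding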
T cell modulator – T cell immune modulators affecting CD8 T cell-vesicle binding. AID 2052. response (vesicle binding), % at 7 µM. actives 0.068% (n = 330,000). 2C CD8+ T cell-vesicle binding, flow cytometry; hits give low values;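 active means response, share of CD8 T cells binding vesicles, and their 90th percentile fluorescence all below set limits, cut at about 80% in these data, passing the limit was not always enough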;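 further: values below 100% mean blocked vesicle binding to the CD8+ T cells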
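Read-out – percent CD8+ FL2 mean versus row control · System – murine 2C transgenic CD8+ T lymphocytes · Times – 1.5 h cell–vesicle binding at 37 °C, then 20 min icy labelling · Control set – naked vesicles low, QL9 vesicles with vehicle high · Detection – cytometric PE anti-B7-1 and Alexa647 anti-CD8 signals after 1% paraformaldehyde fixation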
Myeloid diff MLP – promotes myeloid progenitor differentiation; ER-HoxA9 myeloid progenitors, lysozyme-GFP differentiation, flow cytometry; calls only at 10 µM; actives 1% (n = 360,000);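 active means normalized GFP-positive differentiation at or above the plate's own cutoff, the solvent-only control mean plus 3 SD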;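 further: cells exposed to compound for four days before flow analysis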
Myeloid diff CP1 – myeloid differentiation induction. shares compounds with Myeloid diff MLP. ER-HoxA9 myeloid progenitors, GFP/Mac1 double-positive flow. calls only. actives 2% (n = 2,300). AID 651706;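 active means share of green or green-and-red cells above 9 and 9% in run 1 or 4 and 3% in run 2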
GFP autofluor – compound fluorescence in myeloid differentiation counter-screen. shares compounds with Myeloid diff MLP. ER-HoxA9 myeloid progenitors, no estrogen, GFP autofluorescence flow cytometry; vehicle wells 0%, positive control 100%. fluorescence response, % (no concentration beside the values). actives 7.4% (n = 2,300). AID 651707;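 active means over 5% cells positive for green fluorescent reporter, or over 2% positive for both it and APC stain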;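 further: range taken on the double positive population between DMSO and positive control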
* hit, by the source's call; i = inactive; ? = inconclusive; . = not tested or not shown; + = active, no number. Shown are actives, neighbours in structure and some others; about 2% of the full set was active somewhere.

SMILES	FXN GAA850 act	NR2E3 ag-1	NR2E3 ag-2	T cell modulator	Myeloid diff MLP	Myeloid diff CP1	GFP autofluor
Cc1nc2ccc(NC(=O)c3cccs3)cc2c(=O)n1Cc1ccc(Cl)cc1	-7.1	1.8	-30.8	187.7	+	i	0.0
CC1(C)Cn2c(nnc2-c2cccc(O)c2)S1	1.0	0.8	-1.4	315.2	+	i	0.0
O=C1Nc2ccccc2-n2nnnc2C1N1CCN(c2ccc(F)cc2)CC1 (configuration not stated)	.	.	.	.	i	.	.
CCOC(=O)[C@H]1[C@H]2COc3cc(OC)ccc3[C@@H]2N2C(=O)CN(CCc3c[nH]c4ccccc34)C(=O)[C@@]12C	1.2	1.4	-7.7	184.8	i	i	0.4
O=C(COC(=O)c1cnccn1)c1ccc2ccccc2c1	2.3	4.2	-3.9	351.5	i	i	0.3
O=C(O)C1=NN(c2cc(Cl)c(S(=O)(=O)O)cc2Cl)C(=O)C1	0.3	.	14.2	.	i	.	.
O=C1CCC/C=C/C[C@@H](CC(=O)N(CCO)Cc2ccccc2)C(=O)NC[C@@H](c2ccccc2)O1	-2.7	.	23.2	228.2	i	i	0.4
C=C1CCC[C@]2(C)C[C@H]3OC(=O)C(CN4CC(C)OC(C)C4)[C@H]3C[C@@H]12 (some centres not stated)	-3.3	0.1	26.8	148.5	i	.	.
O=C(COC(=O)c1cc(=O)[nH]c2ccccc12)NCCc1ccccc1	1.4	.	4.2	314.6	i	.	.
CSc1ccccc1-n1nnnc1SCC(=O)NCc1cccs1	-1.3	-4.0	5.8	152.9	i	.	.
CCOC(=O)c1c(-c2ccc(OC)cc2)csc1NC(=O)CSc1ncnc2sccc12	0.5	0.6	0.9	165.0	i	i	1.0
CC(OC(=O)c1cccc(N(C)C)c1)C(=O)N1CCc2ccccc2C1 (configuration not stated)	1.2	.	-13.1	460.1	i	.	.
CCCC[C@@H]1C[C@H]1[C@@H](NC(=O)c1ccco1)c1ccc(C(=O)OC)cc1	.	-1.6	.	461.7	.	.	.
O=C(NCc1cccnc1)C1Cc2c(-c3ccc(Cl)cc3)ccnc2O1 (configuration not stated)	-5.7	.	-20.3	.	+	i	0.0
CC(CNC(=O)C1CCCCC1)NC(=O)C1CCCCC1 (configuration not stated)	0.4	3.1	8.2	380.4	+	i	0.0
Cn1c(=O)oc2cc(NC(=O)CCl)ccc21	3.4	-3.0	16.1	230.0	i	i	0.5
CS(=O)(=O)N1CCN(c2ccccc2NC(=O)c2cc3ccccc3o2)CC1	-1.4	0.4	-16.2	151.4	i	.	.
S=c1[nH]nc(-c2cc(-c3ccccc3)n[nH]2)n1/N=C/c1ccccc1	1.8	0.9	-33.0	184.8	i	.	.
COc1cccc(Cn2c(C(C)n3c(-c4cnccn4)nc4ccccc43)nc3ccccc32)c1 (configuration not stated)	.	.	.	.	i	.	.
CSc1ccccc1C(=O)NC1CCCC1	0.9	1.1	-15.1	431.7	i	i	0.0
O=C1c2cccc3c(N4CCCCC4)ccc(c23)C(=O)N1c1cccc(O)c1	1.2	3.6	-92.2	668.8	+	i	0.3
Cc1ccc(C(=O)c2c(C)oc3c2C(=O)C(=O)c2ccccc2-3)cc1	-5.8	9.9	-97.8	182.2	?	.	.
CCC(=O)N1CCC(C)(C(=O)Nc2ccc(OC)c(OC)c2)C1 (configuration not stated)	0.5	.	-61.2	.	i	.	.
CC(C)CC(=O)Nc1ccc(C(=O)NNC(=O)C(c2ccccc2)c2ccccc2)cc1	0.8	0.5	11.7	536.4	i	i	0.0
OCC1OC(n2cnc3c(NCCc4ccccc4)ncnc32)C(O)C1O (configuration not stated)	4.8	4.6	6.2	85.3	i	.	.
SMILES	FXN GAA850 act	NR2E3 ag-1	NR2E3 ag-2	T cell modulator	Myeloid diff MLP	Myeloid diff CP1	GFP autofluor
Cc1ccc(NC2=Nc3ccccc3CC2)cc1	4.9	1.8	-97.1	501.4	.	.	.
CCCCCn1nc(-c2ccccc2)c2nc3ccccc3nc21	0.7	1.6	1.2	931.1	+	i	82.0*
Cc1ccc(-n2nnnc2CNC(=O)c2ccc([N+](=O)[O-])o2)cc1C	2.5	-0.7	6.8	306.7	+	i	0.0
Cn1c(CSCc2ccc(F)cc2)nnc1SCC(=O)Nc1cccc(C(=O)O)c1	1.9	4.1	-8.1	47.2	i	.	.
CS(=O)(=O)c1ccc2nc(NC(=O)c3ccco3)sc2c1	1.4	4.8	-112.0	537.6	i	.	.
CCC(=O)N(Cc1cc2cc(OC)ccc2[nH]c1=O)c1ccccc1OC	-0.5	.	2.0	.	i	.	.
CCN1C(=S)SC(=O)C1=C1C=C(C)N(CCO)C(C)=C1	7.6	-5.1	-134.9	371.4	i	i	0.0
O=C(CN1C(=O)NC2(CCc3ccccc3C2)C1=O)NCc1ccco1 (configuration not stated)	1.1	-2.1	4.2	231.7	i	i	0.0
Cc1cc(C(=O)Nc2nccs2)c2cc(F)ccc2n1	0.3	2.9	-3.3	450.0	i	i	0.3
CCc1nc2ccc(C(=O)NCCOc3ccc(OC)cc3)cn2c1N(C)Cc1nccn1C	-1.1	.	17.7	.	i	.	.
Nc1cc2c3ccccc3ccc2c2ccccc12	2.3	.	-95.5	.	i	.	.
COc1ccc(-n2c(N)c(C(=O)NCc3ccco3)c3nc4ccccc4nc32)cc1OC	2.9	1.5	-16.8	254.9	+	i	0.0
NNC(=O)c1[nH]c2ccc(Cl)cc2c1-c1ccccc1	-0.7	-0.7	9.9	577.1	i	i	1.6
COc1ccc(-c2sc3cc(OC)c(OC)cc3c2-c2ccc(O)cc2)cc1	1.1	.	-16.3	406.8	i	i	0.3
Cn1c(C(=O)NCCN2CCOCC2)cc2c(=O)n(C)c3ccccc3c21	0.7	-2.0	-12.3	262.3	i	i	3.6
CSc1nc2ncncc2[nH]1	-2.7	.	-24.5	.	i	.	.
Cc1cccc(C)c1NC(=O)Nc1cccs1	0.5	4.2	13.9	497.3	i	i	0.0
COc1cc(C(=O)N2CCCC(c3nc(-c4cccs4)no3)C2)cc(OC)c1OC (configuration not stated)	1.4	4.9	10.8	345.6	i	i	1.2
CC(=O)Nc1sc(C)c(C)c1C(=O)OCC(=O)Nc1ccc(S(N)(=O)=O)cc1	0.0	.	-20.2	283.1	+	i	0.0
CC(C)CC(c1nnnn1C1CCCC1)N1CCN(C(=O)c2ccco2)CC1 (configuration not stated)	1.6	-2.2	23.2	211.1	+	i	0.4
CCC(CO)n1c(SCc2cc(=O)oc3cc(C)ccc23)nc2ccccc2c1=O (configuration not stated)	3.5	1.0	17.8	180.5	i	+	0.8

Screens: PubChem BioAssay, several laboratories
